# Source: ChEMBL document CHEMBL1143724, “4-Amino-5-vinyl-3(2H)-pyridazinones and analogues as potent antinociceptive agents: Synthesis, SARs, and preliminary studies on the mechanism of action” (Bioorg Med Chem, 2007)
# Columns and labels:
# Mus musculus = assay: Antinociceptive effect in sc dosed CD1 mouse; assay type: functional
# Outline: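 Acetic acid abdominal constriction test, with compounds given sc 30 min before acetic acid. Writhes counted over 10 min. A response was scored as protected if below 3 SD of the control mean. Six to 8 mice per dose, at least 18 per experiment.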
# Mu-type opioid receptor = Mu-type opioid receptor (Homo sapiens, UniProt P35372); assay: Binding affinity to mu opioid receptor
# Sequence of Mu-type opioid receptor (P35372 whole entry): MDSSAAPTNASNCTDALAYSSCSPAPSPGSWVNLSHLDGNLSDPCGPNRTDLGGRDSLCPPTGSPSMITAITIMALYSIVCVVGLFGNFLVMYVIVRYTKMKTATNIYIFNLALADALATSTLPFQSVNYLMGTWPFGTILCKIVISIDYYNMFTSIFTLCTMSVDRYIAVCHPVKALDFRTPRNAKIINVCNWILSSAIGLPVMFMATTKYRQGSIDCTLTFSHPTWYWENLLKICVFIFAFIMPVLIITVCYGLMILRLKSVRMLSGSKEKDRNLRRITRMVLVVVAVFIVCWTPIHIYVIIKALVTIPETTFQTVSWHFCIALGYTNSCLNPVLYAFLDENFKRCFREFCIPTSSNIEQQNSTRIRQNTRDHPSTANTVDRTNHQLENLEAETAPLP
# [1] = biological target: Delta-type opioid receptor (Homo sapiens, UniProt P41143); assay: Binding affinity to delta opioid receptor
# Sequence of Delta-type opioid receptor (P41143 whole entry): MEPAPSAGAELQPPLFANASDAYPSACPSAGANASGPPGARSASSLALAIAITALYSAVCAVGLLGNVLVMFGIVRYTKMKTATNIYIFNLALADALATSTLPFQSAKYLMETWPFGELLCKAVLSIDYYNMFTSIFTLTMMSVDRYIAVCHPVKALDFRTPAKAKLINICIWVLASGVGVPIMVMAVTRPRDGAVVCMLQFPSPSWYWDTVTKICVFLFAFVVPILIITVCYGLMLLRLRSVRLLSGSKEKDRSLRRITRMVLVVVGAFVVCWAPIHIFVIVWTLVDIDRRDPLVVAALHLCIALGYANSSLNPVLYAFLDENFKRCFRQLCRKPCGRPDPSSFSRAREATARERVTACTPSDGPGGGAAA
# [2] = biological target: Kappa-type opioid receptor (Homo sapiens, UniProt P41145); assay: Binding affinity to kappa opioid receptor
# Sequence of Kappa-type opioid receptor (P41145 whole entry): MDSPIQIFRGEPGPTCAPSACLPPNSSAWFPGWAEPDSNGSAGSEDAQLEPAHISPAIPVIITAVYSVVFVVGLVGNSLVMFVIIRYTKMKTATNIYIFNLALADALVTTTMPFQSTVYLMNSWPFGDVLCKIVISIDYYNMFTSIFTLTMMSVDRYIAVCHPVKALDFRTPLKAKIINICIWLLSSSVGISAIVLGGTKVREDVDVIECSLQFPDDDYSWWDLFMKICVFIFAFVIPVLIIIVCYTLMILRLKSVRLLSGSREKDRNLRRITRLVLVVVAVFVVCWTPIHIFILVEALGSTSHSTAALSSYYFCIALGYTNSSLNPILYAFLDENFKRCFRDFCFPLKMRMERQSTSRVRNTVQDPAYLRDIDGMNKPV
Compound,ED50 (Mus musculus) [mg/kg],Ki (Mu-type opioid receptor) [µM],Ki [1] [µM],Ki [2] [µM]
C=Cc1c(-c2ccccc2)nn(C)c(=O)c1NCCc1ccccc1,89.4,–,–,–
C=Cc1c(-c2ccccc2)nn(CCCC)c(=O)c1N,–,> 10,> 10,> 10
